Calls of active or inactive are those of the source. The rule behind the calls is not given here.
Key:
MCF7 [1] = assay: Disruption of cell morphology in human MCF7 cells assessed as decrease in tip-cell adhesion force at 10 ug/ml by atomic force microscopy relative to control; assay type: functional, cell-based
How it was run: (§1)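 AFM high-resolution topography and force measurements on control MCF-7 cells and cells treated with 10 μg/mL complex, assessing surface ultrastructure, rigidity and tip-cell adhesion force.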

MCF7 [2] = assay: Induction of apoptosis in human MCF7 cells assessed as caspase 9 activation at 20 ug/ml by fluorometric analysis (reference value: 100%); assay type: functional, cell-based
How it was run: (§2)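 Caspase-3, -8 and -9 activities read fluorometrically in whole-cell extracts of treated MCF-7; mean ± standard deviation of three independent experiments.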

MCF7 [3] = assay: Disruption of cell morphology in human MCF7 cells assessed as deformed shrunk cell tails at 10 ug/ml by atomic force microscopy relative to control; assay type: functional, cell-based; how it was run: as §1
MCF7 [4] = assay: Disruption of microfilament organization in human MCF7 cells at 10 ug/ml by immunofluorescence analysis; assay type: functional, cell-based
COLO 205 [5] = assay: Growth inhibition of human COLO205 cells at 20 ug/ml by MTT assay; assay type: functional
MCF7 [6] = assay: Induction of apoptosis in human MCF7 cells assessed as disruption of mitochondrial membrane potential measured as mean fluorescence intensity at 5 ug/ml by rhodamine 123 staining-based flow cytometry (reference value: 3094 no unit); assay type: functional, cell-based
MCF7 [7] = assay: Induction of apoptosis in human MCF7 cells assessed as intracellular ROS production measured as mean fluorescence intensity at 5 ug/ml using DCFH-DA staining-based flow cytometry (reference value: 101.50 no unit); assay type: functional, cell-based
MCF7 [8] = assay: Antimigratory activity against human MCF7 cells at 2.5 to 20 ug/ml after 24 hrs by wound-healing assay; assay type: functional, cell-based
How it was run: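 Scratch wound-healing: monolayers wounded with a p200 pipette tip, kept with or without complex; images taken at 0 and 24 h; reference lines drawn equidistant.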

MCF7 [9] = assay: Induction of apoptosis in human MCF7 cells assessed as early apoptotic cells at 20 ug/ml after 24 hrs by annexin-V FITC/propidium iodide staining-based flow cytometry (reference value: 0.5%); assay type: functional, cell-based
How it was run: (§3)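 Apoptosis in MCF-7 after 24 h exposure to 5, 10 or 20 μg/mL complex; annexin-V-FITC/PI staining with flow cytometry. Quadrants: Q3 live, Q4 apoptotic, Q2 necrotic or late apoptotic.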

MCF7 [10] = assay: Disruption of cell integrity in human MCF7 cells at 10 ug/ml by immunofluorescence analysis; assay type: functional, cell-based
How it was run: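 MCF-7 cells treated with complex at various concentrations; α-tubulin stained with Tubulin-Tracker red and fibre network imaged by immunofluorescence microscopy.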

MCF7 [11] = assay: Cell cycle arrest in human MCF7 cells assessed as accumulation at G2/M phase at 2.5 ug/ml after 24 hrs by propidium iodide staining-based flow cytometry (reference value: 7.43 +/- 0.98%); assay type: functional
MCF7 [12] = assay: Induction of apoptosis in human MCF7 cells assessed as intracellular ROS production measured as mean fluorescence intensity at 2.5 ug/ml using DCFH-DA staining-based flow cytometry (reference value: 101.50 no unit); assay type: functional, cell-based
MCF7 [13] = assay: Induction of apoptosis in human MCF7 cells assessed as viable cells at 10 ug/ml after 24 hrs by annexin-V FITC/propidium iodide staining-based flow cytometry (reference value: 98.1%); assay type: functional, cell-based; how it was run: as §3
MCF7 [14] = assay: Cell cycle arrest in human MCF7 cells assessed as accumulation at G2/M phase at 20 ug/ml after 24 hrs by propidium iodide staining-based flow cytometry (reference value: 7.43 +/- 0.98%); assay type: functional
COLO 205 [15] = assay: Growth inhibition of human COLO205 cells at 30 ug/ml by MTT assay; assay type: functional
MCF7 [16] = assay: Growth inhibition of human MCF7 cells at 30 ug/ml by MTT assay; assay type: functional
MCF7 [17] = assay: Induction of apoptosis in human MCF7 cells assessed as necrotic cells at 20 ug/ml after 24 hrs by annexin-V FITC/propidium iodide staining-based flow cytometry (reference value: 0.3%); assay type: functional, cell-based; how it was run: as §3
HepG2 [18] = assay: Growth inhibition of human HepG2 cells at 20 ug/ml by MTT assay; assay type: functional
MCF7 [19] = assay: Induction of apoptosis in human MCF7 cells assessed as late apoptotic cells at 20 ug/ml after 24 hrs by annexin-V FITC/propidium iodide staining-based flow cytometry (reference value: 1.0%); assay type: functional, cell-based; how it was run: as §3
MCF7 [20] = assay: Induction of apoptosis in human MCF7 cells assessed as segmentation of nuclei at 10 ug/ml by DAPI staining-based immunofluorescence analysis relative to control; assay type: functional, cell-based
How it was run: (§4)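 Nuclear morphology of control and 10 μg/mL-treated MCF-7 cells visualised by DAPI staining under fluorescence microscopy.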

MCF7 [21] = assay: Induction of apoptosis in human MCF7 cells assessed as disruption of mitochondrial membrane potential measured as mean fluorescence intensity at 20 ug/ml by rhodamine 123 staining-based flow cytometry (reference value: 3094 no unit); assay type: functional, cell-based
MCF7 [22] = assay: Growth inhibition of human MCF7 cells at 5 ug/ml by MTT assay; assay type: functional
MCF7 [23] = assay: Induction of apoptosis in human MCF7 cells assessed as necrotic cells at 5 ug/ml after 24 hrs by annexin-V FITC/propidium iodide staining-based flow cytometry (reference value: 0.3%); assay type: functional, cell-based; how it was run: as §3
COLO 205 [24] = assay: Growth inhibition of human COLO205 cells by MTT assay; assay type: functional, cell-based
MCF7 [25] = assay: Induction of apoptosis in human MCF7 cells assessed as intracellular ROS production measured as mean fluorescence intensity at 10 ug/ml using DCFH-DA staining-based flow cytometry (reference value: 101.50 no unit); assay type: functional, cell-based
MCF7 [26] = assay: Induction of apoptosis in human MCF7 cells assessed as early apoptotic cells at 10 ug/ml after 24 hrs by annexin-V FITC/propidium iodide staining-based flow cytometry (reference value: 0.5%); assay type: functional, cell-based; how it was run: as §3
MCF7 [27] = assay: Induction of apoptosis in human MCF7 cells assessed as viable cells at 20 ug/ml after 24 hrs by annexin-V FITC/propidium iodide staining-based flow cytometry (reference value: 98.1%); assay type: functional, cell-based; how it was run: as §3
HepG2 [28] = assay: Growth inhibition of human HepG2 cells at 30 ug/ml by MTT assay; assay type: functional
HepG2 [29] = assay: Growth inhibition of human HepG2 cells at 10 ug/ml by MTT assay; assay type: functional
MCF7 [30] = assay: Induction of apoptosis in human MCF7 cells assessed as caspase 8 activation at 20 ug/ml by fluorometric analysis (reference value: 100%); assay type: functional, cell-based; how it was run: as §2
MCF7 [31] = assay: Growth inhibition of human MCF7 cells at 10 ug/ml by MTT assay; assay type: functional
MCF7 [32] = assay: Induction of apoptosis in human MCF7 cells assessed as late apoptotic cells at 10 ug/ml after 24 hrs by annexin-V FITC/propidium iodide staining-based flow cytometry (reference value: 1.0%); assay type: functional, cell-based; how it was run: as §3
HepG2 [33] = assay: Growth inhibition of human HepG2 cells by MTT assay; assay type: functional, cell-based
MCF7 [34] = assay: Cell cycle arrest in human MCF7 cells assessed as accumulation at G2/M phase at 5 ug/ml after 24 hrs by propidium iodide staining-based flow cytometry (reference value: 7.43 +/- 0.98%); assay type: functional
MCF7 [35] = assay: Induction of apoptosis in human MCF7 cells assessed as caspase 3 activation at 20 ug/ml by fluorometric analysis (reference value: 100%); assay type: functional, cell-based; how it was run: as §2
MCF7 [36] = assay: Induction of apoptosis in human MCF7 cells assessed as viable cells at 5 ug/ml after 24 hrs by annexin-V FITC/propidium iodide staining-based flow cytometry (reference value: 98.1%); assay type: functional, cell-based; how it was run: as §3
MCF7 [37] = assay: Induction of apoptosis in human MCF7 cells assessed as early apoptotic cells at 5 ug/ml after 24 hrs by annexin-V FITC/propidium iodide staining-based flow cytometry (reference value: 0.5%); assay type: functional, cell-based; how it was run: as §3
MCF7 [38] = assay: Induction of apoptosis in human MCF7 cells assessed as necrotic cells at 10 ug/ml after 24 hrs by annexin-V FITC/propidium iodide staining-based flow cytometry (reference value: 0.3%); assay type: functional, cell-based; how it was run: as §3
COLO 205 [39] = assay: Growth inhibition of human COLO205 cells at 5 ug/ml by MTT assay; assay type: functional
MCF7 [40] = assay: Growth inhibition of human MCF7 cells by MTT assay; assay type: functional, cell-based
MCF7 [41] = assay: Growth inhibition of human MCF7 cells at 20 ug/ml by MTT assay; assay type: functional
MCF7 [42] = assay: Cell cycle arrest in human MCF7 cells assessed as accumulation at G2/M phase at 10 ug/ml after 24 hrs by propidium iodide staining-based flow cytometry (reference value: 7.43 +/- 0.98%); assay type: functional
HepG2 [43] = assay: Growth inhibition of human HepG2 cells at 5 ug/ml by MTT assay; assay type: functional
MCF7 [44] = assay: Induction of apoptosis in human MCF7 cells assessed as late apoptotic cells at 5 ug/ml after 24 hrs by annexin-V FITC/propidium iodide staining-based flow cytometry (reference value: 1.0%); assay type: functional, cell-based; how it was run: as §3
MCF7 [45] = assay: Induction of apoptosis in human MCF7 cells assessed as disruption of mitochondrial membrane potential measured as mean fluorescence intensity at 10 ug/ml by rhodamine 123 staining-based flow cytometry (reference value: 3094 no unit); assay type: functional, cell-based
COLO 205 [46] = assay: Growth inhibition of human COLO205 cells at 10 ug/ml by MTT assay; assay type: functional
MCF7 [47] = assay: Induction of apoptosis in human MCF7 cells assessed as gatheration of condensed chromatin at periphery of nuclear membrane at 10 ug/ml by DAPI staining-based immunofluorescence analysis relative to control; assay type: functional, cell-based; how it was run: as §4

Q: For “5-hydroxy-2-phenyl-7-(triphenylgermyloxy)-4H-chromen-4-one ethanol”, which Activity (MCF7 [1]) is on record?
A: Active

Q: What about the Activity (MCF7 [2]) of the same substance?
A: 286%

Q: And the Activity (MCF7 [3])?
A: Active

Q: What about the Activity (MCF7 [4]) of the same substance?
A: Active

Q: What about the growth inhibition (GI) (COLO 205 [5]) of the same substance?
A: 20.3%

Q: And the Flu intensity (MCF7 [6])?
A: 1980

Q: And the Flu intensity (MCF7 [7])?
A: 107

Q: And the Activity (MCF7 [8])?
A: Active

Q: And the Activity (MCF7 [9])?
A: 19.5%

Q: And the Activity (MCF7 [10])?
A: Active

Q: What about the Activity (MCF7 [11]) of the same substance?
A: 8.73%

Q: And the Flu intensity (MCF7 [12])?
A: 87.1

Q: What about the Activity (MCF7 [13]) of the same substance?
A: 88.1%

Q: What about the Activity (MCF7 [14]) of the same substance?
A: 30.9%

Q: What about the growth inhibition (GI) (COLO 205 [15]) of the same substance?
A: 31.6%

Q: And the growth inhibition (GI) (MCF7 [16])?
A: 42.1%

Q: And the Activity (MCF7 [17])?
A: 0.6%

Q: And the growth inhibition (GI) (HepG2 [18])?
A: 31.1%

Q: What about the Activity (MCF7 [19]) of the same substance?
A: 5.4%

Q: And the Activity (MCF7 [20])?
A: Active

Q: What about the Flu intensity (MCF7 [21]) of the same substance?
A: 1480

Q: And the growth inhibition (GI) (MCF7 [22])?
A: 7.01%

Q: What about the Activity (MCF7 [23]) of the same substance?
A: 0.5%

Q: And the “growth inhibition (GI)” value (COLO 205 [24])?
A: Dose-dependent effect

Q: And the Flu intensity (MCF7 [25])?
A: 126

Q: What about the Activity (MCF7 [26]) of the same substance?
A: 5.1%

Q: And the Activity (MCF7 [27])?
A: 74.5%

Q: And the growth inhibition (GI) (HepG2 [28])?
A: 36.7%

Q: And the growth inhibition (GI) (HepG2 [29])?
A: 20.3%

Q: What about the Activity (MCF7 [30]) of the same substance?
A: 181%

Q: What about the growth inhibition (GI) (MCF7 [31]) of the same substance?
A: 19.2%

Q: And the Activity (MCF7 [32])?
A: 6.2%

Q: What about the “growth inhibition (GI)” value (HepG2 [33]) of the same substance?
A: Dose-dependent effect

Q: What about the Activity (MCF7 [34]) of the same substance?
A: 15.8%

Q: What about the Activity (MCF7 [35]) of the same substance?
A: 214%

Q: What about the Activity (MCF7 [36]) of the same substance?
A: 94.9%

Q: What about the Activity (MCF7 [37]) of the same substance?
A: 1.5%

Q: And the Activity (MCF7 [38])?
A: 0.7%

Q: What about the growth inhibition (GI) (COLO 205 [39]) of the same substance?
A: 5.85%

Q: What about the “growth inhibition (GI)” value (MCF7 [40]) of the same substance?
A: Dose-dependent effect

Q: And the growth inhibition (GI) (MCF7 [41])?
A: 31.3%

Q: What about the Activity (MCF7 [42]) of the same substance?
A: 24.5%

Q: What about the growth inhibition (GI) (HepG2 [43]) of the same substance?
A: 7.95%

Q: And the Activity (MCF7 [44])?
A: 3.2%

Q: What about the Flu intensity (MCF7 [45]) of the same substance?
A: 1370

Q: And the growth inhibition (GI) (COLO 205 [46])?
A: 12.1%

Q: And the Activity (MCF7 [47])?
A: Active
